Furin inhibitor: human furin inhibition. purified furin, fluorogenic substrate cleavage. hit rate 0.061% among 220,000. inhibition, % at 20 µM or 30 µM. P09958; in the data active means inhibition above about 25%
Target sequence (P09958 108-714 limits assumed): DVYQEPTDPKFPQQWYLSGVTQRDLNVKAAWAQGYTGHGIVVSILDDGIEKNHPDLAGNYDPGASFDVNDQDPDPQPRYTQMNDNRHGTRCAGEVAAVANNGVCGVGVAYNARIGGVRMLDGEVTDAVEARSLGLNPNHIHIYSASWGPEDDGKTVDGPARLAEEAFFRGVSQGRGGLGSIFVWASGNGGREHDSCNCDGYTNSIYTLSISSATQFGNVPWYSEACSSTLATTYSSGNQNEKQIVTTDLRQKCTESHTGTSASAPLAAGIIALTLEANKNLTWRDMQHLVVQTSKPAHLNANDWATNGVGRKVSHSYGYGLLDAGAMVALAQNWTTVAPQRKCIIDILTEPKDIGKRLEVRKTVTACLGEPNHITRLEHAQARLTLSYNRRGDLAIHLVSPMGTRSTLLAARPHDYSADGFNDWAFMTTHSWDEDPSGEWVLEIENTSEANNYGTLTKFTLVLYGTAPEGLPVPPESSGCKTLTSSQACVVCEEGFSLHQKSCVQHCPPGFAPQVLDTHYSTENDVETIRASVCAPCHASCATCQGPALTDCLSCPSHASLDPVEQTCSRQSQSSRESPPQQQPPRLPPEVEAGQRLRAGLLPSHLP
Autophagy HCS: modulators of autophagy; AID 463193; MEF GFP-LC3 puncta imaging; test concentration mostly 10 µM; calls only at 10 µM (by protocol); hit rate 0.98% among 190,000;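 active means percentage of spot-positive cells more than 3 SD above its plate mean, without a fluorescence outlier flag or 80% toxicity; inconclusive means no clear call, values can overlap the other calls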;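 further: spot-positive cell cutoff set from DMSO-treated cells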
Ins promoter up: MIN6 insulin promoter up-regulation; MIN6 insulin promoter-GFP reporter, high-content imaging; active compounds read high; z-score at 5 µM; hit rate 0.3% among 190,000; AID 1625;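 active means z-score above 3 at 5 µM with at least 500 cells counted in the well; inconclusive means wells under 500 cells, flagged as cytotoxic or low count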
HSV replic up: HSV replication enhancement | HSV replication augmentation in cells, fold increase | maximum fold increase | hit rate 0.005% among 220,000 | AID 1956; in the data active means maximum fold increase above about 1.5; inconclusive means no clear call, values can overlap the other calls; tested in PC3 cells
INS promoter inh: TRM-6 insulin promoter activity inhibition; inhibition, % at 2 µM; TRM-6 cells, insulin promoter-eGFP reporter, imaging; reporter expression induced with tamoxifen; AID 1273; hit rate 0.9% among 130,000;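 active means inhibition above the mean plus 3 SD, with well images judged a real hit on visual review, cut at about 60% in these data, passing the limit was not always enough; inconclusive means inhibition over the cutoff but images rejected on review; inactive means inhibition not above the cutoff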
Dynein cargo inh: blocks dynein driven cargo transport along microtubules | 3617.4 mouse cells, GR-EGFP nuclear translocation imaging; test concentration mostly 20 µM; stimulated with dexamethasone, 1 µM; active compounds read low | z-score, hits read low | hit rate 0.47% among 220,000;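 active means plate z-score of nuclear minus cytoplasmic receptor signal below a set negative limit, without overly bright fluorescence or cell loss, cut at about -3.5 in these data, passing the limit was not always enough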;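 further: z-score of nuclear minus cytoplasmic ring GR-EGFP intensity difference per well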
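Buffer or medium: tet-free, stripped-serum medium; reagent: dexamethasone at 1.0 µM final, 30 min; incubation: 48 h induction, 1 h compound, 30 min dex at 37 °C; measured by: formaldehyde fixation, Hoechst nuclear stain, 10x automated fluorescence imaging; read-out: nuclear-to-cytoplasmic GR-EGFP distribution per well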
Active calls of the source: *; i = inactive; ? = inconclusive; . = no result given; + = active, no number. Sampled rows, rich in hits. Any-hit rate of the full collection: about 2%.

SMILES	Furin inhibitor	Autophagy HCS	Ins promoter up	HSV replic up	INS promoter inh	Dynein cargo inh
O=C(Nc1nc2ccc(Cl)cc2s1)C1CCCO1 (stereo not given)	-2	i	0.19	i	6	-0.56
CC(=O)NC1CCN(C(=O)N2CCCC2)CC1	-11	+	0.02	i	45	1.7
Cc1ccc(-n2c(O)c(/C=N/NC(=O)C3COc4ccccc4O3)c3ccccc3c2=O)cc1 (stereo not given)	-6	i	3.1*	i	35	-0.74
CCN(CC)CCCNc1nc2cc(OC)c(OC)cc2c2nc(-c3ccccc3)nn12	-6	+	-3.8	i	-38	5.6
COc1ccc2cc(C#N)c(NC(C)C)nc2c1	-31	i	0.51	i	86*	-1.3
COc1ccc(NC(=O)CSc2ccc3c4c(cccc24)C(=O)c2ccccc2-3)cc1	-17	+	.	.	-111	-2.2
O=C(c1cccs1)N1CCC(c2ccccc2)C1 (stereo not given)	-10	i	0.68	i	79*	1.1
O=C(Nc1ccc2cn[nH]c2c1)c1c(Cl)cccc1Cl	-16	i	-1	i	.	-0.5
N#C/C(=C\c1ccc(-c2ccc(S(=O)(=O)N3CCOCC3)cc2)o1)C(=O)NC1CC1	-5	i	0.12	i	62*	-0.27
Cc1ccc(S(=O)(=O)N2CCOCC2)cc1NC(=O)COC(=O)c1cc(=O)c2ccccc2o1	-15	+	0.4	.	46	0.25
O=C(Nc1ccccc1)N(CCN1CCOCC1)Cc1ccccc1F	30*	i	0.25	i	-72	0.99
Cc1ccc(C(=O)C2=C(O)C(=O)N(c3ncccn3)C2c2ccc(Cl)cc2)o1 (stereo not given)	-17	i	.	i	80*	-0.59
O=C(CSc1nc2ccccc2n1S(=O)(=O)c1ccccc1)N1CCCCC1	-22	i	0.97	i	-21	-0.22
CCN1CCS/C1=C/C=C/C1=[N+](CC)CCS1	38*	i	?	i	-233	-0.36
COc1ccc2nc(NCc3ccccc3)[nH]c2c1	-17	i	-0.28	i	0	-0.29
CCC1=NN(C(=O)Cc2ccc([N+](=O)[O-])cc2)C(O)(C(C)(C)C)C1 (stereo not given)	-10	+	-0.2	i	-44	0.072
CCn1c(=O)cc(SCC(=O)NCc2ccc(C)o2)c2ccccc21	-17	i	0.21	i	.	-0.48
N#C/C(=C\C=C\c1ccccc1)C(=O)NCc1cccnc1	8	i	-0.06	i	.	-1.4
O=C(CSc1nnc(-c2cccnc2)n1C1CCCCC1)NC1CCCC1	-20	+	.	i	-8	-0.54
O=C(CSc1nc2ccccc2c(=O)n1CCCN1CCOCC1)c1c[nH]c2ccccc12	-24	+	.	i	.	0.92
Cn1c(Cn2nnc3ccccc32)nnc1SCC(=O)Nc1nccs1	-18	+	.	i	.	-0.02
CC(C)c1ccc2c(c1)[C@H]1OCC[C@H]1[C@@H](c1cccs1)N2	-15	+	-0.37	i	-10	-0.33
COc1ccc(Br)cc1CNC(=O)Cc1c(C(=O)O)[nH]c2ccc(Cl)cc12	-21	i	-0.34	i	.	-0.66
COc1ccc(/C=C/C(=O)OCC(=O)Nc2c(C)cccc2C)cc1	-23	i	-0.53	i	.	-0.21
CCCCCCCC(=O)Nc1ccc(C(=O)N/N=C/c2cccc([N+](=O)[O-])c2)cc1	-13	+	0.17	i	-50	-0.72
SMILES	Furin inhibitor	Autophagy HCS	Ins promoter up	HSV replic up	INS promoter inh	Dynein cargo inh
CC1CCCC(C)N1/N=C/C=C/c1ccccc1[N+](=O)[O-] (stereo not given)	-18	i	-0.32	i	.	-1.5
N#C/C(=C\c1cn[nH]c1-c1ccc(Cl)cc1)C(=O)NC1CC1	-6	i	-0.92	i	79*	-0.12
O=C1ON=C(c2ccccc2)/C1=C/c1ccc(OS(=O)(=O)c2ccccc2)cc1	-15	i	-0.04	i	26	-4*
Cc1ccc(S(=O)(=O)Nc2cnn(-c3ccccc3)c(=O)c2Cl)cc1	-24	i	-0.19	i	7	-0.31
N/C(=N\OC(=O)CSc1ccccc1)c1ccc([N+](=O)[O-])cc1	3	i	0.08	i	11	0.54
O=C(CO/N=C/c1ccc(OC(F)F)cc1)NC1CCCCCC1	-9	+	0	i	.	-0.3
NS(=O)(=O)c1ccc(NC(=O)COC(=O)c2cnc(Cl)c(Cl)c2)cc1	-2	.	0	i	.	1.7
C#CCOC(=O)Nc1cc(C)n(-c2ccccc2)n1	-18	.	-0.71	i	.	-0.56
Cc1sc2c(c1C)c(=O)n(-c1cccc(C(F)(F)F)c1)c(=O)n2CC(=O)NCc1ccco1	-11	i	.	i	69*	0.0098
Nc1ccccc1SSc1ccccc1N	7	.	-0.77	i	.	0.86
Cc1ccccc1-n1c(=O)c2ccccc2n2cnnc12	-20	i	-1	i	0	0.4
CC(C)(C)C(=O)NC(=S)Nc1ccc(F)cc1	-28	i	0.88	i	-47	-0.2
COc1cccc(NC(=O)N2CCN(c3cccc(C)c3C)CC2)c1	-17	+	0.71	i	-84	0.33
CCN(CC)C(=O)CSc1nnc(-c2ccccn2)n1-c1ccccc1OC	-27	.	0	i	.	-0.23
O=C(CN1C(=O)S/C(=C/c2cccnc2)C1=O)N1CCOCC1	-15	i	-0.03	i	71*	2.3
CCc1nnc(NS(=O)(=O)c2ccc(N=CC3=C(O)CC(C)(C)CC3=O)cc2)s1	26*	i	-0.18	i	.	-1.1
COc1ccc(-n2nnnc2-c2cn(C)nc2C(F)(F)F)cc1	-5	i	.	i	.	.
CCCCCn1nc(C)c(/C=N/NC(=O)c2ccoc2C)c1C	-15	i	.	i	93*	-0.93
COc1ccc2nc(-c3ccc(Cl)cc3)cc(C(=O)O)c2c1	-30	.	-0.08	i	.	-0.39
COc1ccc(N(CC(=O)Nc2ccccc2F)S(=O)(=O)c2ccc(C)c([N+](=O)[O-])c2)cc1	-5	i	0.32	i	18	1.1
Cc1[nH]n2c(=O)c3c(nc2c1-c1ccc(Cl)cc1)CCC3	6	i	0.45	i	-65	-0.35
CCCCNC(=O)c1cc2c(-c3ccc(Cl)cc3)nn(C)c2s1	-28	i	-0.15	i	.	0.15
O=c1c(Cl)c(NCc2ccccc2Cl)cnn1C12CC3CC(CC(C3)C1)C2	-21	i	0.75	i	44	-0.46
CCOC(=O)c1[nH]c2ccccc2c1NC(=S)Nc1ccccc1C	-7	i	0.68	.	40	0.34
COC(=O)c1ccc(NC(=O)Nc2ccc(F)cc2F)cc1	-29	+	-0.9	i	.	-0.57
CCCNC(=O)N1CCC(C(=O)c2ccc(Cl)cc2)CC1	-17	i	3.8*	i	29	1.9

Screens deposited in PubChem BioAssay by several laboratories.
